Results on 1 compound are retold here after ChEMBL document CHEMBL2046403, “Biochemical and pharmacological evaluation of 4-hydroxychromen-2-ones bearing polar C-3 substituents as anticoagulants” (Eur J Med Chem, 2012).

For series [1], the system named is Plasma. The series is described as follows: Anticoagulant activity in human plasma assessed as prothrombin time at 1 mg/ml. The series is classed as functional. In a few lines:
(§1)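 Frozen human plasma (blood type A+) was used. Compounds were prepared at 1 mg/mL in a vehicle of 96% EtOH, 0.9% NaCl, 20% glycerol and phosphate buffer pH 7. Prothrombin time was measured by Quick method and reported in seconds and as INR, with SD from at least three measurements.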

The test system of series [2] is Plasma. Description: Anticoagulant activity in Wistar albino rat plasma assessed as prothrombin time at 0.1 mg/kg, ip. In kind it is functional. The following applies: route intraperitoneal. In a few lines:
(§2)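 Adult Wistar rats (2.5 months, 220–250 g), three per compound and control, were given a single i.p. dose of 0.1 or 0.5 mg/kg in ethanol solution and sacrificed 24 h later. […] Plasma prothrombin time was measured by Quick method and reported in seconds and as INR, from at least three measurements.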

Series [3] deals with Plasma. The series is described as follows: Anticoagulant activity in Wistar albino rat plasma assessed as prothrombin time at 0.5 mg/kg, ip. The series is classed as functional. The following applies: route intraperitoneal. A digest of the protocol:
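Adult Wistar rats (2.5 months, 220–250 g), three per compound and control, were given a single i.p. dose of 0.1 or 0.5 mg/kg in ethanol solution and sacrificed 24 h later. Plasma prothrombin time was measured by Quick method and reported in seconds and as INR, from at least three measurements.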

For series [4], the system named is Plasma. Description: Anticoagulant activity in Wistar albino rat plasma assessed as fibrinogen level. In kind it is functional. In a few lines: (§3)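 Adult albino Wistar rats (2.5 months old, 220–250 g), three per compound and control. […] Fibrin time and fibrinogen were determined on plasma. Fibrinogen was quantified by biuret method at 540 nm. At least three measurements, reported with standard deviation.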

Series [5] concerns Plasma. Description: Anticoagulant activity in Wistar albino rat plasma assessed as fibrin time. The series is classed as functional. A digest of the protocol: as §3
The subject of series [6] is Rattus norvegicus. Description: Hepatotoxicity in Wistar albino rat assessed as change in serum protein level at 0.5 mg/kg, ip measured after 24 hrs. The series is classed as toxicity, organism-based. Further details: dose 0.5 mg/kg, route intraperitoneal. Particulars: in vivo.
For series [7], the system named is Rattus norvegicus. Description: Hepatotoxicity in Wistar albino rat assessed as change in serum albumin level at 0.5 mg/kg, ip measured after 24 hrs. The following applies: in vivo. Further details: dose 0.5 mg/kg, route intraperitoneal. In kind it is toxicity, organism-based.
Series [8] deals with Plasma. Description: Anticoagulant activity in human plasma assessed as international normalized ratio at 1 mg/ml. In kind it is functional. A digest of the protocol: as §1
Series [9] has as its system Plasma. The series is described as follows: Anticoagulant activity in Wistar albino rat plasma assessed as international normalized ratio at 0.1 mg/kg, ip. In kind it is functional. The following applies: route intraperitoneal. In a few lines: as §2
Series [10] concerns Plasma. Description: Anticoagulant activity in Wistar albino rat plasma assessed as international normalized ratio at 0.5 mg/kg, ip. In kind it is functional. The following applies: route intraperitoneal. In a few lines:
as §2

Series [11] relates to Rattus norvegicus. Description: Hepatotoxicity in Wistar albino rat assessed as change in serum protein level at 0.5 mg/kg/day, ip administered for 5 days. In kind it is toxicity, organism-based. Further details: route intraperitoneal. The following applies: in vivo, 120 h.
In series [12] the test system is Rattus norvegicus. Description: Hepatotoxicity in Wistar albino rat assessed as change in serum albumin level at 0.5 mg/kg/day, ip administered for 5 days. Further details: route intraperitoneal. Particulars: in vivo, 120 h. In kind it is toxicity, organism-based.
Series [13] concerns Rattus norvegicus. Description: Anticoagulant activity in Wistar rats in vivo assessed as prothrombin time.

The term IC50 denotes the point on the concentration scale where inhibition reaches its midpoint. For the compound `C/C(=C(\C#N)C(=O)O)c1c(O)c2ccccc2oc1=O`, the PT amounted to 21 s with Plasma [1], 8.2 s in the series on Plasma [2] and 9.2 s in the series with Plasma [3]. In addition, the Activity is 0.5 g/L in the series with Plasma [4]; 68.9 g/L with Rattus norvegicus [6]; 38.6 g/L in the series with Rattus norvegicus [7]; 68.9 g/L in the series with Rattus norvegicus [11]; 38.6 g/L with Rattus norvegicus [12]. In addition, the Time in the series with Plasma [5] is 196.8 s. Also, the figures for the Ratio with Plasma [8], with Plasma [9] and in the series on Plasma [10] were 2.25, 0.66 and 0.69, respectively. Moreover, the IC50 in the series on Rattus norvegicus [13] is 2340 µM.
